Measurements as given in ChEMBL document CHEMBL1125381, “Synthesis and alpha-adrenergic activities of 2- and 4-substituted imidazoline and imidazole analogues” (J Med Chem, 1992).

Legend:
[1] = species: Rattus norvegicus; assay: Percent maximal analogue response relative to phenylephrine =100%; assay type: functional
Procedure, shortened: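 Rat aorta (α1) contraction. The maximal response to each analogue is expressed as percent of the maximal response to the reference agonist phenylephrine (phenylephrine = 100%). Mean ± SEM, N = 4.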

[2] = Potency ratio is defined as EC50 (medetomidine) / EC50 (compound)
[3] = molecular target: T1, Adrenergic receptor alpha-2 (Homo sapiens, UniProt P08913+P18825+P18089); assay: Compound was evaluated for Adrenergic activity against Alpha-2 adrenergic receptor in human platelets
T1 sequence (P08913 whole entry): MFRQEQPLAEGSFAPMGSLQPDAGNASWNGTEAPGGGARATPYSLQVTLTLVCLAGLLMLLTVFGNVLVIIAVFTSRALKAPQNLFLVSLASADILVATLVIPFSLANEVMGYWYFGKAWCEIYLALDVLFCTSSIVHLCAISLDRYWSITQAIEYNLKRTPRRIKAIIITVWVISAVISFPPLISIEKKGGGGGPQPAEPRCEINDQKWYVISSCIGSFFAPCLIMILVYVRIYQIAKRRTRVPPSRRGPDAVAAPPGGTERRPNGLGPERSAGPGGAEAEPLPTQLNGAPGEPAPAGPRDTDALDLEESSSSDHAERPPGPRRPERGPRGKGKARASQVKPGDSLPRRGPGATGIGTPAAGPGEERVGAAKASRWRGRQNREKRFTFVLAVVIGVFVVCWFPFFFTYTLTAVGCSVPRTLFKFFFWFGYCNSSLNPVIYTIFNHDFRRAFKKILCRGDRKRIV
T1 sequence (P18825 whole entry): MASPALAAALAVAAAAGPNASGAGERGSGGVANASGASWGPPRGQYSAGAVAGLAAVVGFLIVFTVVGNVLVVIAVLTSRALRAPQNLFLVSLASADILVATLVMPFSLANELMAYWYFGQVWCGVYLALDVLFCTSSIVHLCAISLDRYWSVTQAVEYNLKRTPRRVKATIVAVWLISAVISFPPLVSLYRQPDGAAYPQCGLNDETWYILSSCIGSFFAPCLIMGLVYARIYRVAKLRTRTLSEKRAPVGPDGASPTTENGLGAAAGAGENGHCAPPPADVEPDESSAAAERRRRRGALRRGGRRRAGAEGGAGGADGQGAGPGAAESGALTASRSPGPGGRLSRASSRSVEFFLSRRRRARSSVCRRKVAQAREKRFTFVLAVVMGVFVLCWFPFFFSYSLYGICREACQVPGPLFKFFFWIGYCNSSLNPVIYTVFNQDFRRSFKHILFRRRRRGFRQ
T1 sequence (P18089 whole entry): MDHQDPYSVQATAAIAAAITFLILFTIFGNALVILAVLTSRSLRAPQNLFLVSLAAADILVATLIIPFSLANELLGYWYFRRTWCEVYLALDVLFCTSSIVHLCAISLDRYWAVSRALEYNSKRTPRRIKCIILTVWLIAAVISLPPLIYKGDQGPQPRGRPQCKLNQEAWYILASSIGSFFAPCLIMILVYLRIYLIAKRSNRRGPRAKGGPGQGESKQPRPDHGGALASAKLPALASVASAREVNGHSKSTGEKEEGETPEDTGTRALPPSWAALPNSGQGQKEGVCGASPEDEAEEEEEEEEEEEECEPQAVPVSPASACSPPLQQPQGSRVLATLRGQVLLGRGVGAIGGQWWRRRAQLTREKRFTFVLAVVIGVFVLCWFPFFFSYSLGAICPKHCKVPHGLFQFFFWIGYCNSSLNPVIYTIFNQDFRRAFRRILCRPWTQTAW
Procedure, shortened: (§1)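 Platelet-rich plasma from drug-free human volunteers (no medication for 10 days) treated with 1 mM aspirin. Inhibitors added at various concentrations 1 min before epinephrine. Read-out is primary-wave aggregation. […] Potency ratio = IC50 of medetomidine / IC50 of analogue.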

[4] = Potency ratio is defined as IC50(medetomidine)/IC50(compound); procedure, shortened: as §1
[5] = molecular target: Adrenergic receptor alpha-1 (Rattus norvegicus) (UniProt P15823+P23944+P43140); assay: Molar concentration towards Alpha-1 adrenergic receptor which shifts concentration curve of phenylephrine to the right by 2-fold (0.3 log units)
Procedure, shortened: (§2)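 Rat aorta (α1) antagonism. KB is the molar analogue concentration that shifts the phenylephrine concentration-response curve 2-fold (0.3 log units) to the right. Derived by computerized analysis of the concentration-response data.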

[6] = molecular target: T2, Adrenergic receptor alpha-1 (Rattus norvegicus, UniProt P15823+P23944+P43140); assay: Compound was evaluated for Adrenergic activity against Alpha-1 adrenergic receptor from rat aorta
T2 sequence (P15823 whole entry): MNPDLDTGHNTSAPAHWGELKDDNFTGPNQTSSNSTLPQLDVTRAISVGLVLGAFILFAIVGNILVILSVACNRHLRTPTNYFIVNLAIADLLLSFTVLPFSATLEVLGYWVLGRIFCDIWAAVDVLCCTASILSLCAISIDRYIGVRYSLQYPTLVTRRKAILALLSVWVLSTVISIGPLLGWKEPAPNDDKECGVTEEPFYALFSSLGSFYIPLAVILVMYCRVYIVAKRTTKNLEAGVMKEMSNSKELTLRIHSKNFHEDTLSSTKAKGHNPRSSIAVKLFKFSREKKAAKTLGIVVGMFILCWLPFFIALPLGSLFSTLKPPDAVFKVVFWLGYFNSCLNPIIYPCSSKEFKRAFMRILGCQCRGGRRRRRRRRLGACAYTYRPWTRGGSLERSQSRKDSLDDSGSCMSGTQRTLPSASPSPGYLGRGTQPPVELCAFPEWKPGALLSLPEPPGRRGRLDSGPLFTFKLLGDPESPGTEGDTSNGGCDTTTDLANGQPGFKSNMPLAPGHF
T2 sequence (P23944 whole entry): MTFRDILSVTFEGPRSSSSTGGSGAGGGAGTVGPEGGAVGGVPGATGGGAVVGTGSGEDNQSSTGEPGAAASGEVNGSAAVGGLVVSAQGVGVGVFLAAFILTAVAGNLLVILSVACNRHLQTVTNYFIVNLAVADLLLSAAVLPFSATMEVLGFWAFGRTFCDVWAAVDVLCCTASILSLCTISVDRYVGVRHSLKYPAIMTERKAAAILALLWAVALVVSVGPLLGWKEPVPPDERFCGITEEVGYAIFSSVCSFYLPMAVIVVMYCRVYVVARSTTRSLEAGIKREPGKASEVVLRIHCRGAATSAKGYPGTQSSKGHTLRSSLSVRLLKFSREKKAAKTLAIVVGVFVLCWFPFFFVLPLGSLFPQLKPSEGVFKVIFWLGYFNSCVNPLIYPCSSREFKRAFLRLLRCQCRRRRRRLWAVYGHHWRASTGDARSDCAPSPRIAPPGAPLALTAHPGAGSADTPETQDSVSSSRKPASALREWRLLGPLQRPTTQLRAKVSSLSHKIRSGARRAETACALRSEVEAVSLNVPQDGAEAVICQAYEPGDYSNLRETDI
T2 sequence (P43140 whole entry): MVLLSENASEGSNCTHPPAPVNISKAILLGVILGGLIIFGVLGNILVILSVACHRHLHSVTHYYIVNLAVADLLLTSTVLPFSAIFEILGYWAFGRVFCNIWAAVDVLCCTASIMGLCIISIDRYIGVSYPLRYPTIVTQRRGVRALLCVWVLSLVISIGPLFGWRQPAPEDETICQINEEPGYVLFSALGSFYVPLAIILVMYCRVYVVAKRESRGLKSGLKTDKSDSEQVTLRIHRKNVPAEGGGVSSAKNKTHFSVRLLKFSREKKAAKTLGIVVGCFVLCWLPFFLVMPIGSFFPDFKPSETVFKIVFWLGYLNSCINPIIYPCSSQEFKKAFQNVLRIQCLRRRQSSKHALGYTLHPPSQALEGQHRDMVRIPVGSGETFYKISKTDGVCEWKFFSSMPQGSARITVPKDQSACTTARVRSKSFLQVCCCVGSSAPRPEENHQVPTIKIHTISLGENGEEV

[7] = species: Rattus norvegicus; assay: Molar concentration of analogue which shifts concentration curve of phenylephrine to the right by 2-fold (0.3 log units); assay type: functional; procedure, shortened: as §2
[8] = molecular target: T1, Adrenergic receptor alpha-2; assay: Compound was tested for Adrenergic activity against Alpha-2 adrenergic receptor from rat aorta; assay type: tissue-based

| SMILES | Max [1] | Potency ratio [2] | IC50 [3] | Potency ratio [4] | Kb [5] | EC50 [6] | KB [7] | IC50 [8] |
| --- | --- | --- | --- | --- | --- | --- | --- | --- |
| Cl.c1ccc2c(CC3=NCCN3)cccc2c1 [NAPHAZOLINE HYDROCHLORIDE] | 68% | – | – | – | – | – | – | – |
| CC(C1=NCCN1)c1cccc2ccccc12.Cl (stereo not given) | 62% | 0.57 | 14 pM | 0.24 | – | – | – | – |
| CC(c1ccc2ccccc2c1)c1c[nH]cn1.Cl (stereo not given) | – | – | 120 pM | 0.028 | 68000 pM | – | – | – |
| Cl.c1ccc2c(Cc3ncc[nH]3)cccc2c1 | 56% | 1.6 | 34 pM | 0.097 | – | 200000 pM | – | – |
| CC(C1=NCCN1)c1ccc2ccccc2c1.Cl (stereo not given) | – | – | 16 pM | 0.21 | – | – | 0.26 µM | – |
| Cc1cccc(C(C)c2c[nH]cn2)c1C.Cl (stereo not given) [MEDETOMIDINE HYDROCHLORIDE] | 42% | – | – | – | – | 310000 pM | – | – |
| CC(c1ncc[nH]1)c1cccc2ccccc12.Cl (stereo not given) | 40% | 0.04 | 260 pM | 0.013 | – | – | – | – |
| CC(c1c[nH]cn1)c1cccc2ccccc12.Cl (stereo not given) | 27% | 1.6 | – | 0.97 | – | 200000 pM | – | 3.4 pM |
| CC(c1ccc2ccccc2c1)c1ncc[nH]1.O=C(O)C(=O)O (stereo not given) | – | – | 610 pM | 0.0054 | – | – | 1.5e-06 µM | – |
